The M2OR odorant receptor database

Experiments:
Conditions in all cases: stereoisomer not certain
UniProt Q920P1 = target: T1, UniProt Q920P1
T1 sequence (whole entry): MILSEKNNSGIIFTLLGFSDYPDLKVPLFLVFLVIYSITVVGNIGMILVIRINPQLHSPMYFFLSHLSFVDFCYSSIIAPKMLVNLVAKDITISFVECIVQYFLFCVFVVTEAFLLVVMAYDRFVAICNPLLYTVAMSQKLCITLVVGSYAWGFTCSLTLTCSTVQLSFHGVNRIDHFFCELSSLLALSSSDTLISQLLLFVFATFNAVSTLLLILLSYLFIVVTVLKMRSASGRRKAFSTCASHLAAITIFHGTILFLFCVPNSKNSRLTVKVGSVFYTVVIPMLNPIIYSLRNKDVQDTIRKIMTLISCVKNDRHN
How it was run: (§1)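 Whether a receptor–molecule pair is responsive (active) rests on the original authors' judgment that its measured signal was statistically different from baseline. Pairs without that judgment are non-responsive (inactive). Sources used varied assay methods, commonly transient luciferase assays in mammalian cell lines.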

UniProt Q8VGZ2 = target: T2, UniProt Q8VGZ2
T2 sequence (whole entry): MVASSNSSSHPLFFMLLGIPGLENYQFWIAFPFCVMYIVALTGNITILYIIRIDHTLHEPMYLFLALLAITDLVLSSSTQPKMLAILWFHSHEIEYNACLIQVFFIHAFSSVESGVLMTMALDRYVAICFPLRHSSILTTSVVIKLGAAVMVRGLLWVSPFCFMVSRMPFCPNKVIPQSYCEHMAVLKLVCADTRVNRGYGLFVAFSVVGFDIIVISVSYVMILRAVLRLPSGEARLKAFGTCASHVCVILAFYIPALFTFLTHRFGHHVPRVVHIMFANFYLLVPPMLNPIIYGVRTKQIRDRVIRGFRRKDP
How it was run: as §1

UniProt Q8VGZ7 = target: T3, UniProt Q8VGZ7
T3 sequence (whole entry): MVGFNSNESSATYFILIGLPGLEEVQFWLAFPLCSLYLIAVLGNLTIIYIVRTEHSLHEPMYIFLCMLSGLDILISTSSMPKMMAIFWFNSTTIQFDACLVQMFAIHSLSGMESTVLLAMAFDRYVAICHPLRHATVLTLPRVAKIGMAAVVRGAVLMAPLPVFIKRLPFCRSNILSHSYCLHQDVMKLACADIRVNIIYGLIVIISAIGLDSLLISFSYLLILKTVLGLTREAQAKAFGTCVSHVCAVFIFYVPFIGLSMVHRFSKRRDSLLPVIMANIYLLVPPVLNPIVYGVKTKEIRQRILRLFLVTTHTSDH
How it was run: as §1

UniProt Q8VH16 = target: T4, UniProt Q8VH16
T4 sequence (whole entry): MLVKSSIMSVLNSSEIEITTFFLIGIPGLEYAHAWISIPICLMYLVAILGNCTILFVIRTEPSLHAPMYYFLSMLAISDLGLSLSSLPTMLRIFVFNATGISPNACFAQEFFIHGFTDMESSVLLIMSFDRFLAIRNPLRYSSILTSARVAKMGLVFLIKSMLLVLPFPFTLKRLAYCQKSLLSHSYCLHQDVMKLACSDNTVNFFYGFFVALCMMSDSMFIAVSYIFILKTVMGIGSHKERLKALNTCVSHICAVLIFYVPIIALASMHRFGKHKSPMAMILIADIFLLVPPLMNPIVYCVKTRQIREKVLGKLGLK
How it was run: as §1

UniProt Q8VH20 = target: T5, UniProt Q8VH20
T5 sequence (whole entry): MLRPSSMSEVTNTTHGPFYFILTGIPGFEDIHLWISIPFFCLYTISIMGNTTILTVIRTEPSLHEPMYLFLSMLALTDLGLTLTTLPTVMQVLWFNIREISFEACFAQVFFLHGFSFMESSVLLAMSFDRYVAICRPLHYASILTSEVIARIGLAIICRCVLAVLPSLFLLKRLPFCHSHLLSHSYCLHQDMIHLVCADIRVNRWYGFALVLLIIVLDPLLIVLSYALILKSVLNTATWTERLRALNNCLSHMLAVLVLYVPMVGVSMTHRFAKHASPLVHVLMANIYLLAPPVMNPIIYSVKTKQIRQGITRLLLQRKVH
How it was run: as §1

UniProt Q8VH21 = target: T6, UniProt Q8VH21
T6 sequence (whole entry): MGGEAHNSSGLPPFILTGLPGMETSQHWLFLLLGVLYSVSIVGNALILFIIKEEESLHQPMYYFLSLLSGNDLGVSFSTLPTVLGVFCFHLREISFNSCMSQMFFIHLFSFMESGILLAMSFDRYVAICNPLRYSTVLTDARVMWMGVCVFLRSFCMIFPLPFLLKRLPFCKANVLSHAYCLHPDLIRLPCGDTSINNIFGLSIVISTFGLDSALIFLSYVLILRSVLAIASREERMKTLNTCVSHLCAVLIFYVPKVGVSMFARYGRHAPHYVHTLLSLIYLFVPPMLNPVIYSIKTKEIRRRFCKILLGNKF
How it was run: as §1

UniProt Q8VH18 = target: T7, UniProt Q8VH18
T7 sequence (whole entry): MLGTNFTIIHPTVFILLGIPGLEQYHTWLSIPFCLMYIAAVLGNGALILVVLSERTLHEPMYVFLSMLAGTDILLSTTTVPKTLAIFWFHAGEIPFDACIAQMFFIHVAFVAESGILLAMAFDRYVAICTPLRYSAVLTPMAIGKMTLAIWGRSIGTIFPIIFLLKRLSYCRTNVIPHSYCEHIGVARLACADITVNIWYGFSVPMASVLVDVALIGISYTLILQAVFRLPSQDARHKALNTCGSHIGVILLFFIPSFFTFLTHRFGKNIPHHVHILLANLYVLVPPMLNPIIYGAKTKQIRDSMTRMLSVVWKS
How it was run: as §1

Measured: odorant receptor agonist call;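 further: active if original authors judged signal statistically different from baseline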

CCc1ccc(O)c(OC)c1
inactive: UniProt Q920P1

C=C(C)C1CCC2(C)OC2C1 (stereo not drawn)
not listed: UniProt Q920P1 | UniProt Q8VH18
inactive: all other assays above

C1CCOCC1
not listed: UniProt Q920P1 | UniProt Q8VH18
inactive: all other assays above

CC(C)CS
not listed: UniProt Q920P1 | UniProt Q8VH18
inactive: all other assays above

O=C(O)CCCCCCCCC(=O)O
not listed: UniProt Q920P1 | UniProt Q8VH18
inactive: all other assays above

CCOC(=O)CC(C)C
not listed: UniProt Q920P1 | UniProt Q8VH18
inactive: all other assays above

CC1CC=CCCCCCCCCCC(=O)C1 (stereo not drawn)
not listed: UniProt Q920P1 | UniProt Q8VH18
inactive: all other assays above

C=CC(=C)CCC=C(C)C
not listed: UniProt Q920P1 | UniProt Q8VH18
inactive: all other assays above

CCCCCCC(C=O)=Cc1ccccc1
not listed: UniProt Q920P1 | UniProt Q8VH18
inactive: all other assays above

CCCCCCC(=O)OCCCC
not listed: UniProt Q920P1 | UniProt Q8VH18
inactive: all other assays above

CCCCOC(=O)CCC
inactive: UniProt Q8VH18

O=C(O)C1CCC1
active: UniProt Q8VH21
inactive: UniProt Q8VGZ2 | UniProt Q8VGZ7 | UniProt Q8VH16 | UniProt Q8VH20

CCCCCCCCCCOC(C)=O
not listed: UniProt Q920P1 | UniProt Q8VH18
inactive: all other assays above

C=CC(C)=CCC=C(C)CCC=C(C)C
not listed: UniProt Q920P1 | UniProt Q8VH18
inactive: all other assays above

CCCC(C)C(=O)OCC (stereo not drawn)
not listed: UniProt Q920P1 | UniProt Q8VH18
inactive: all other assays above

Cc1ccc(OC(=O)C(C)C)cc1
not listed: UniProt Q920P1 | UniProt Q8VH18
inactive: all other assays above

CC(C=O)Cc1ccc(C(C)(C)C)cc1 (stereo not drawn)
inactive: UniProt Q920P1

c1ccc2ncccc2c1
not listed: UniProt Q920P1 | UniProt Q8VH18
inactive: all other assays above

Cc1occc1SSc1ccoc1C
not listed: UniProt Q920P1 | UniProt Q8VH18
inactive: all other assays above
